Only some compounds are listed: those with a hit (about 2% of all), similar ones and a draw of the others.
HGIII-sPLA2 inh = Inhibits HGIII-sPLA2 liposome hydrolysis, primary screen. actives 0.56% (n = 370,000). inhibition, % at 12.2 µM. Q9NZ20. QFRET BODIPY PC-A2 liposome hydrolysis, fluorescence;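 active = inhibition above mean plus 3 SD of compounds lying within the high and low control bounds, cut at about 19% in these data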
ARNT TACC3 PPI = disruptors of human ARNT/TACC3 interaction; actives 0.66% (n = 390,000); AlphaScreen His-ARNT PAS-B/GST-TACC3 binding, luminescence; TACC3 fragment carries E629A point mutation; AID 623870; inhibition, % at 9.99 µM;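 active = mean inhibition of replicates at least 50% and at least half of replicates each reaching 50%; inconclusive = half or more replicates reach 50% but mean below 50%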
NSD2 inh = blocks human histone methyltransferase NSD2. actives 0.54% (n = 310,000). NSD2 peptide methylation, AlphaScreen, 120 min. inhibition, % at 12.5 µM; in the data active = inhibition above about 50%
SR-BI uptake up = SR-BI HDL lipid transfer activation. CHO ldlA[mSR-BI] cells, DiI-HDL uptake fluorescence, 3 h; 100 = double the neutral-control signal. activation, % at 12.5 µM. actives 0.096% (n = 320,000). AID 504775;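 active = mean replicate activation of at least 60% and every replicate at or above 60%; inconclusive = mean or all-replicate condition met, but not both; inactive = mean below 60% and not all replicates reaching 60%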
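System: LDL receptor-deficient CHO ldlA cells overexpressing murine SR-BI | Timing: 3 h uptake period with compound, 37 °C | Medium: HEPES-buffered (25 mM, pH 7.4) F12 plus 0.5% BSA | Dosing: Single-point compound dose | Signal: Bottom-read fluorescence, 550/595 nm | Read-out: Retained DiI signal reflecting DiI-HDL uptake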
SR-BI DiI inh = blocks mouse SR-BI lipid uptake from DiI-HDL; ldlA[mSR-BI] CHO cells, DiI-HDL uptake fluorescence, 3 h; inhibition, % at 12.5 µM; actives 0.96% (n = 320,000);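 active = mean replicate inhibition of at least 70% and a set share of replicates each scoring 70 or more; inconclusive = meets just one of the two criteria; inactive = fails both criteria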
Target sequence (Q61009 whole entry, looked up): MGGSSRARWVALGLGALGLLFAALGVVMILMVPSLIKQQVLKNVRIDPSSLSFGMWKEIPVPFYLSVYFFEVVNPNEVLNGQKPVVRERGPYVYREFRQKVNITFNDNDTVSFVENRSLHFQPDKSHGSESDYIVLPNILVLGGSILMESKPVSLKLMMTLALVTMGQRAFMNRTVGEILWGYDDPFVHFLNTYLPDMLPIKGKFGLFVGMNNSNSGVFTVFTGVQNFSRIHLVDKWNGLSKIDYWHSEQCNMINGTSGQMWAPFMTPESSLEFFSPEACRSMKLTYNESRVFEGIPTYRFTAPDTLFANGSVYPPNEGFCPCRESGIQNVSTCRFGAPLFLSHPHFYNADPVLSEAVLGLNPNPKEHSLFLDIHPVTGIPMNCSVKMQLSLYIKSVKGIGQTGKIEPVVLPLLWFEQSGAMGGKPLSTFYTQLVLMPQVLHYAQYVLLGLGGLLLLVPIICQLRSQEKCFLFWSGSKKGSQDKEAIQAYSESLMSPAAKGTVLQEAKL
XiGFP reactiv = reactivates the inactive X chromosome in mouse fibroblasts | XiGFP mouse fibroblasts, % GFP-positive cells imaging, 3 d; cells co-treated with 5-aza-dC sensitizer; scaled so ellipticine positive control = 100% | activation, % at 7.58 µM | actives 0.055% (n = 360,000) | AID 743238;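 active = mean normalized replicate activation at least 10% and every replicate at or above 10%; inconclusive = only one of the two criteria met; inactive = mean below 10% and not all replicates reach 10%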
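Material: XiGFP fibroblasts, SV40-immortalized; Buffer or medium: DMEM containing 5-aza-dC; Compound dosing: single point; Times: 3 days compound exposure.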
Hits are given with their value; 0 = inactive; ? = inconclusive; - = no result given.

SMILES | HGIII-sPLA2 inh | ARNT TACC3 PPI | NSD2 inh | SR-BI uptake up | SR-BI DiI inh | XiGFP reactiv
CCN(CC)CC(O)Cn1c2ccccc2c2ccccc21 (centres undefined) | 0 | 0 | 0 | - | - | -
O=C(CSC(=S)N1CCOCC1)c1cc2ccccc2oc1=O | - | 47.9 | - | 0 | 0 | -
O=C(COc1cccc2cccnc12)N/N=C/c1cccn1-c1ccc(F)cc1 | 0 | 0 | 0 | 0 | 0 | 0
COc1cccc(NC(=O)N2CC3(C2)[C@H](c2ccccc2)[C@@H](CO)N3C(C)=O)c1 | - | - | - | - | - | 0
Cn1c(=O)c2c(nc(SCc3ccc(C(=O)O)cc3)n2C)n(C)c1=O | 0 | 0 | 0 | 0 | 0 | 0
Cc1ccc(C)c2sc(NC(=O)c3ccc(N4CCCCC4)c([N+](=O)[O-])c3)nc12 | 0 | 0 | 0 | 0 | 71 | -
O=C(Nc1ccccc1)N1C[C@H]2[C@@H](c3ccccc31)[C@H](CO)N2C(=O)c1ccncc1 | - | 0 | - | - | - | 0
O=S(=O)(c1cccc(-c2csc(N/N=C/c3ccco3)n2)c1)N1CCOCC1 | 0 | 0 | 0 | 0 | 72 | 0
O=C(N/N=C/c1c(O)n(Cc2ccco2)c(=O)[nH]c1=O)c1ccccc1 | 0 | 62.5 | 0 | 0 | 0 | 0
CC(C)c1[nH]c(=O)c(C#N)c2c1CSC(C)(C)C2 | 0 | 0 | 0 | 0 | 0 | -
O=C(COc1cccc2cccnc12)N/N=C/c1ccccc1O | 0 | 0 | 0 | - | - | 0
CC[C@H]1C=C[C@@H](C(C(=O)OC)C(=O)OC)CN1C(C)=O | 0 | 0 | - | 0 | 0 | 0
COCc1cc(C)nc(OCC(=O)N/N=C/c2ccc(O)cc2O)c1C#N | 0 | 73 | 0 | 0 | 0 | 0
N#Cc1sc2nc(N3CCCCC3)c3c(c2c1N)CCCC3 | 0 | 0 | 0 | 0 | 74 | -
O=C(N/N=C/c1cccnc1)c1cccc(NC(=O)c2cccc(Br)c2)c1 | 0 | - | 0 | 0 | 0 | 0
C/C(=N\Nc1ccc2nncn2n1)c1ccccn1 | 0 | - | 0 | - | - | 0
COc1cc(C(=O)NCC(=O)N/N=C/c2ccco2)cc(OC)c1OC | 0 | 0 | 0 | 0 | 0 | 0
O=C(CSc1nc2ccccc2c(=O)n1-c1ccc(F)cc1F)NC1CCS(=O)(=O)C1 (centres undefined) | 0 | - | 0 | - | - | 0
COc1cccc(C(=O)/C=C/Nc2cc(C)ccc2O)c1 | 0 | 0 | 0 | 0 | 92 | -
O=C(N/N=C\c1cc(Br)ccc1O)c1ccc(S(=O)(=O)N2CCCCC2)cc1 | 0 | 0 | 0 | 0 | 137 | 0
CCOc1ccccc1NC(=O)C(=O)N/N=C/c1cc(Br)ccc1O | 0 | 0 | 0 | 0 | 126 | 0
COc1ccccc1/C=C(\NC(=O)c1ccc(OC)c(OC)c1)C(=O)Nc1cccc([N+](=O)[O-])c1 | 0 | 0 | 0 | 0 | 74 | 0
COc1ccc(Nc2cc(Cl)nc(N)n2)cc1 | 0 | 0 | 0 | 67 | 0 | 0
Cc1nnc2sc(-c3ccc(NC(=O)CSc4ccc(Cl)cc4)cc3)nn12 | 0 | 0 | 0 | 0 | 0 | -
CC(=O)Nc1nc2c(C)cc(NC(=O)C3CCCCC3)cc2s1 | 0 | 0 | 0 | - | - | 0
SMILES | HGIII-sPLA2 inh | ARNT TACC3 PPI | NSD2 inh | SR-BI uptake up | SR-BI DiI inh | XiGFP reactiv
NC(=S)N/N=C1\CC(c2ccc3c(c2)OCCCO3)Oc2ccc(F)cc21 (centres undefined) | 0 | 0 | 0 | 0 | 0 | 0
CN(CC(=O)Nc1ccc(F)cc1)C(=O)CNC(=O)C1CCCCC1 | 0 | 0 | 0 | 0 | 0 | 0
O=C(C[C@H]1C[C@@H]2c3cc(NC(=O)NC4CCCC4)ccc3O[C@@H]2[C@H](CO)O1)NCc1ccc(-c2ccccc2)cc1 | - | 0 | - | - | - | 0
O=C(O)C1=C[C@@H](C2CCCC2)C[C@@H](OCCCCO)O1 | - | 61 | - | - | - | -
CC(O)CNc1ncnc2nc[nH]c12 (centres undefined) | 0 | 0 | 0 | 0 | 0 | -
CC(C)NC(=O)/C(=N\O)c1ccccc1 | 0 | 0 | 0 | 0 | 0 | -
CC1CC1C(=O)Nc1nc(-c2ccccn2)cs1 (centres undefined) | 0 | 62 | 0 | - | - | -
COc1cc(O)c(/C=N/NC(=O)c2ccncc2)c(OC)c1[N+](=O)[O-] | 0 | 65 | 0 | 0 | 0 | 0
CN1CCN(c2nc(-c3ccccc3)ncc2S(=O)(=O)c2ccccc2)CC1 | 0 | 0 | 0 | 0 | 0 | 0
C[C@@H]1CN([C@H](C)CO)C(=O)CCCn2nncc2CO[C@@H]1CN(C)C(=O)C1CCCCC1 | 0 | 0 | - | - | - | 0
COc1ccc(-c2cnc3c(c2)C(=O)N([C@@H](C)CO)C[C@H](C)[C@@H](CN(C)C(=O)Cc2ccccn2)O3)cc1 | - | 0 | - | - | - | 0
CO/N=C/C(C#N)=C/c1cc(C(=O)c2ccc(F)cc2)cn1C | 0 | 0 | 0 | 0 | 0 | 0
CCOc1ccccc1NC(=O)CCCNC(=O)Cn1cnc2sc(C)c(C)c2c1=O | 0 | 0 | 0 | 0 | 72 | 0
CC1(C)NC(=O)N(CC(=O)OCC(=O)c2ccc(F)cc2)C1=O | 0 | 0 | 0 | 152 | 0 | 0
COc1cc(/C=C/C(=O)c2ccc([N+](=O)[O-])o2)ccc1O | 0 | 0 | - | 0 | 0 | 21
CCC1(c2ccccc2)CN(C)C1=O (centres undefined) | 0 | - | 0 | - | - | 0
O=C(C1=C[C@@H](c2ccc(Br)cc2)C[C@@H](OCc2ccc(CO)cc2)O1)N1CCN(Cc2ccccc2)CC1 | - | 0 | - | 63 | 0 | -
C/C(=N\N1C(=O)c2ccccc2NC1c1ccccc1)c1ccccc1O (centres undefined) | 0 | 0 | 0 | 0 | 85 | 0
CCC(=O)c1ccc(O)c(CC=C(C)C)c1 | 0 | 0 | 0 | 0 | 0 | -
Cc1ccc(C(=O)Nc2cccc(C(=O)N/N=C/c3ccc(F)cc3)c2)cc1 | 0 | 0 | 0 | 0 | 76 | 0
Cc1ccccc1/C=N/N1C(=O)CSC1=S | 0 | 39 | 0 | 0 | 0 | 0
O=C(COc1ccccc1)Nc1nnc(-c2ccccc2)o1 | 0 | 93 | - | 0 | 0 | 0
COc1ccc(C2=Nn3c(nnc3-c3ccccc3OC)SC2)cc1OC1CCOC1 (centres undefined) | 0 | 46.6 | - | 0 | 0 | 0
CCCC(=O)N1CCC2(CC1)CN(C(=O)Nc1cccc(F)c1)[C@H](CO)c1c2c2ccc(OC)cc2n1C | - | - | - | - | - | 0
Clc1ccc(-c2cnnc(-c3ccccn3)n2)cc1 | 0 | 61 | - | 0 | 0 | 0
Cc1cc(Cl)cc2c(N=Nc3ccccc3C(=O)O)c(O)[nH]c12 | 0 | 0 | 0 | - | - | 0
